Calls of active or inactive are those of the source. No cut-off for these calls is given here. *1 amine or outer side, *2 acyl side, *3 side chain or, on linkers, in order; H or OH if unused. Where a SMILES comes first, the peptide text is derived from it. Bridges are numbered along the chain shown (N, C = ends). [ ]: non-standard residue; d: D form. hTyr = N[C@@H](CCc1ccc(O)cc1)C(=O)O; NMeA = CN[C@@H](C)C(=O)O; CO = O=C([*:1])[*:2]
Columns and labels:
[1] = target: T1, Trypsin (Homo sapiens, UniProt P07477+P07478+P35030); experiment: Inhibition of trypsin (unknown origin) using benzoyl-L-arginine-p-nitroanilide hydrochloride as substrate preincubated for 5 mins before substrate addition measured after 30 mins; assay type: protein assay
How it was run: (§1)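 Trypsin stock 1 mg/mL in 0.05 M Tris-HCl/100 mM NaCl/1 mM CaCl2, pH 7.5. Substrate in 1:9 DMSO/Tris buffer. Samples from 1 mg/mL DMSO stocks. Enzyme and sample are preincubated in buffer at 37 °C for 5 min. Substrate is then added and kinetics are read at 405 nm, 37 °C, for 30 min. Percent inhibition is taken against a DMSO vehicle control.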

[2] = target: T2, Prothrombin (Homo sapiens, UniProt P00734); experiment: Inhibition of thrombin (unknown origin) using z-Gly-Pro-Arg-4MbetaNA-acetate as substrate preincubated at 45.5 uM for 20 mins before substrate addition measured after 20 mins
How it was run: (§2)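 Thrombin stock 0.5 mg/mL in 0.2 M Tris-HCl, pH 8. Substrate stock 0.5 mg/mL in water. Test samples from 1 mg/mL DMSO stocks. Enzyme and sample are preincubated in buffer at 25 °C for 20 min. Substrate is then added and kinetics are read at 405 nm, 25 °C, for 20 min. Percent inhibition is taken against a DMSO-only control.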

[3] = target: T1, Trypsin; experiment: Inhibition of trypsin (unknown origin) using benzoyl-L-arginine-p-nitroanilide hydrochloride as substrate preincubated at 45.5 uM for 5 mins before substrate addition measured after 30 mins; assay type: protein assay; how it was run: as §1
[4] = target: T2, Prothrombin; experiment: Inhibition of thrombin (unknown origin) using z-Gly-Pro-Arg-4MbetaNA-acetate as substrate preincubated for 20 mins before substrate addition measured after 20 mins; how it was run: as §2

SMILES | inhibition [1] | inhibition [2] | IC50 [1] | inhibition [3] | other results
CC[C@H](C)[C@@H]1NC(=O)[C@H](Cc2ccccc2)N(C)C(=O)[C@H]([C@@H](C)CC)N2C(=O)[C@H](CC[C@H]2OC)NC(=O)[C@H](CCCNC(=N)N)NC(=O)[C@@H](NC(=O)[C@H](O)COS(=O)(=O)O)[C@@H](C)OC1=O | Active | – | – | – | –
CC(C)C[C@@H](NC(=O)[C@H](O)Cc1ccc(O)c(Cl)c1)C(=O)N1[C@H](C(=O)NCCCCNC(=N)N)C[C@@H]2CC[C@@H](OS(=O)(=O)O)C[C@@H]21 | – | inactive | 9.5 µM | – | –
CC[C@H](C)[C@@H]1NC(=O)[C@H](Cc2ccccc2)N(C)C(=O)[C@H]([C@@H](C)CC)N2C(=O)[C@H](CC[C@H]2OC)NC(=O)[C@H](CCCNC(=N)N)NC(=O)[C@@H](NC(=O)[C@@H](COS(=O)(=O)O)OS(=O)(=O)O)[C@@H](C)OC1=O | Active | – | – | – | –
NC(=O)[C@@H]1C[C@@H]2CC[C@H](O)C[C@@H]2N1C(=O)[C@@H](Cc1ccccc1)NC(=O)[C@H](O)Cc1ccc(O)cc1 | – | inactive | – | inactive | –
N=C(N)NCCCCNC(=O)[C@@H]1C[C@@H]2CC[C@@H](O)C[C@@H]2N1C(=O)[C@H](Cc1ccccc1)NC(=O)[C@@H](O)Cc1ccc(O)c(Cl)c1 | – | – | 30.8 µM | – | IC50 [4]: 15.5 µM
CC[C@H](C)[C@@H]1NC(=O)[C@H](Cc2ccccc2)N(C)C(=O)[C@H]([C@@H](C)CC)N2C(=O)[C@H](CC[C@H]2O)NC(=O)[C@H](CCCNC(=N)N)NC(=O)[C@@H](NC(=O)[C@@H](COS(=O)(=O)O)OS(=O)(=O)O)[C@@H](C)OC1=O | Active | – | – | – | –
CC[C@H](C)[C@@H]1NC(=O)[C@H](NC(=O)N[C@@H](CCCNC(=N)N)C(=O)O)CCCCNC(=O)[C@H](Cc2ccccc2)NC(=O)[C@H](C)N(C)C(=O)[C@H](CCc2ccc(O)cc2)NC1=O ({Arg-CO}-[dK]I[hTyr][NMeA]F; lactam 1-C) | – | inactive | – | inactive | –
C=C(C)C(O)CC/C(C)=C/CN(CCCC(C(=O)[O-])[N+](C)(C)C)C(=N)N (stereo not given) | – | inactive | – | inactive | –
CC[C@H](C)[C@@H]1NC(=O)[C@H](Cc2ccccc2)N(C)C(=O)[C@H]([C@@H](C)CC)N2C(=O)[C@H](CC[C@H]2O)NC(=O)[C@H](CCCNC(=N)N)NC(=O)[C@@H](NC(=O)[C@H](O)COS(=O)(=O)O)[C@@H](C)OC1=O | Active | – | – | – | –
N=C(N)NCCCCNC(=O)[C@@H]1C[C@@H]2CC[C@@H](O)C[C@@H]2N1C(=O)[C@H](Cc1ccccc1)NC(=O)[C@H](O)Cc1ccc(O)c(Cl)c1 | – | inactive | 19 µM | – | –
NC(=O)[C@@H]1C[C@@H]2CC[C@H](O)C[C@@H]2N1C(=O)[C@@H](Cc1ccc(O)cc1)NC(=O)[C@H](O)Cc1ccc(O)cc1 | – | inactive | – | inactive | –
CC(C)C[C@@H](NC(=O)[C@H](O)Cc1cc(Cl)c(O)c(Cl)c1)C(=O)N1[C@H](C(=O)NCCCCNC(=N)N)C[C@@H]2CC[C@@H](OS(=O)(=O)O)C[C@@H]21 | – | inactive | 7.3 µM | – | –

Source: ChEMBL document CHEMBL3091399, “Protease inhibitors from Microcystis aeruginosa bloom material collected from the Dalton Reservoir, Israel” (J Nat Prod, 2013)
